Data on 29 compounds can be found in ChEMBL document CHEMBL4041491, “Imidazo[1,2-a]pyrazin-8-amine core for the design of new adenosine receptor antagonists: Structural exploration to target the A3 and A2A subtypes” (Eur J Med Chem, 2017).

A word on the inhibition: it is the drop in the measured response relative to a control, in per cent. The term Ki denotes a dissociation constant, usually derived from enzyme kinetics or from competition with a known ligand.

The target in assay [1] is T1, Adenosine receptor A3 (Homo sapiens, UniProt P0DMS8). The experiment in a line: Displacement of [125I]AB-MECA from human adenosine A3 receptor expressed in CHO cell membranes at 1 uM after 120 mins by scintillation counting method relative to control. In general terms: Loss of bound radioactivity is the signal in a displacement assay; it reports binding, not function.
T1 sequence (P0DMS8 whole entry, looked up): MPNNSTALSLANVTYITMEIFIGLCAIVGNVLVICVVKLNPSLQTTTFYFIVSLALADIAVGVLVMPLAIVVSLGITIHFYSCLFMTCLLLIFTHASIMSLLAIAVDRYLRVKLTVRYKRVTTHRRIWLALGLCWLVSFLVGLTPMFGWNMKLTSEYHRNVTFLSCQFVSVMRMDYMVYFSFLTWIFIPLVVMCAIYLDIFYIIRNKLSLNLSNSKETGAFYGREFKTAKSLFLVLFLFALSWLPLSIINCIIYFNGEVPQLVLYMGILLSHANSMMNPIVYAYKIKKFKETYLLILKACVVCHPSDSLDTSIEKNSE

Assay [2] addresses Adenosine receptor A2a (Homo sapiens, UniProt P29274). As to the kind of experiment: Displacement of [3H]ZM241385 from human adenosine A2A receptor expressed in CHO cell membranes at 1 uM after 60 mins by scintillation counting method relative to control. A digest of the protocol:
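hA2A CHO membranes (50 µg protein) with 1 nM [3H]ZM241385 in 50 mM Tris HCl, 10 mM MgCl2, pH 7.4, 60 min at 4 °C. Six to eight antagonist concentrations, or 1 µM for percent inhibition. Nonspecific binding with 1 µM ZM241385. Ki via Cheng–Prusoff, four assays in duplicate, means ± SEM.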

Assay [3] deals with T2, Adenosine receptor A2b (Homo sapiens) (UniProt P29275).
T2 sequence (whole entry): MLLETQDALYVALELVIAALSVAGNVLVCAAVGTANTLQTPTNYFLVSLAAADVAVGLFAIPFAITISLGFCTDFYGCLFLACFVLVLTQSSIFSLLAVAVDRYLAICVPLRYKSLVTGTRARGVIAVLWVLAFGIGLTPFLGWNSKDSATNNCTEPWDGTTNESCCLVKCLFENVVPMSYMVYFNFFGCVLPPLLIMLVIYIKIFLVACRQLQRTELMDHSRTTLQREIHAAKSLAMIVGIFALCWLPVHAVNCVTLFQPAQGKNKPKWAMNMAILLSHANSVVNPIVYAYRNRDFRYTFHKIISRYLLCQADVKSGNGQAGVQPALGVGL
As to the kind of experiment: Antagonist activity at human A2B receptor expressed in CHO cells assessed as inhibition of NECA-stimulated cAMP production at 1 uM by [3H]cAMP competition binding based scintillation counting method relative to control. Type of assay: functional, cell-based. A digest of the protocol:
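Transfected CHO cells (1 × 10^6/assay) in buffered saline pH 7.4 with adenosine deaminase 2 IU/ml and Ro 20-1724, preincubated 10 min at 37 °C. Test compound at 1 μM against 200 nM NECA-stimulated cAMP. TCA stop, ether extraction, cAMP measured by [3H]cAMP competition binding to bovine adrenal binding protein. Result given as percent inhibition.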
In general terms: Cyclic AMP is a second messenger, typically raised through Gs and lowered through Gi signalling.

Assay [4] deals with T3, Adenosine receptor A1 (Homo sapiens) (UniProt P30542).
T3 sequence (whole entry): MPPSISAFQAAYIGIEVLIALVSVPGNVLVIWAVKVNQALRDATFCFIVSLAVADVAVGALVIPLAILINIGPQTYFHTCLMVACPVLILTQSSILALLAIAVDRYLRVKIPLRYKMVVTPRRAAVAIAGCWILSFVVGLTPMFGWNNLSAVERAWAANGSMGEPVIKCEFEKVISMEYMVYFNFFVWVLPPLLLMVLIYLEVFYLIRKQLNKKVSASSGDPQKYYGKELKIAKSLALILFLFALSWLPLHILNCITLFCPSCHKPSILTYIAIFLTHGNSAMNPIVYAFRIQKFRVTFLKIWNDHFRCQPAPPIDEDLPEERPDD
The experiment in a line: Displacement of [3H]DPCPX from human adenosine A1 receptor expressed in CHO cell membranes at 1 uM after 120 mins by scintillation counting method relative to control. A digest of the protocol: (§1)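 hA1 CHO membranes (50 µg protein) with 1 nM [3H]DPCPX in 50 mM Tris HCl pH 7.4, 120 min at 25 °C. Six to eight antagonist concentrations, or 1 µM for percent inhibition. Nonspecific binding with 1 µM DPCPX. Ki via Cheng–Prusoff, four assays in duplicate, means ± SEM.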

The target of assay [5] is T4, Adenosine receptor A1 (Homo sapiens, UniProt P30542).
T4 sequence (P30542 whole entry): T3 sequence (whole entry)
The experiment in a line: Displacement of [3H]DPCPX from human adenosine A1 receptor expressed in CHO cell membranes after 120 mins by scintillation counting method. A digest of the protocol:
as §1

The target of assay [6] is T1, Adenosine receptor A3. As to the kind of experiment: Displacement of [125I]AB-MECA from human adenosine A3 receptor expressed in CHO cell membranes after 120 mins by scintillation counting method. A digest of the protocol:
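hA3 CHO membranes (50 µg protein) with 0.5 nM [125I]AB-MECA in 50 mM Tris HCl, 10 mM MgCl2, 1 mM EDTA, pH 7.4, 120 min at 4 °C. Six to eight ligand concentrations, or 1 µM for percent inhibition. Nonspecific binding with 1 µM AB-MECA; GF/B filtration. Ki by Cheng–Prusoff, four assays in duplicate, means ± SEM.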

Sequence of Adenosine receptor A2a (P29274 whole entry): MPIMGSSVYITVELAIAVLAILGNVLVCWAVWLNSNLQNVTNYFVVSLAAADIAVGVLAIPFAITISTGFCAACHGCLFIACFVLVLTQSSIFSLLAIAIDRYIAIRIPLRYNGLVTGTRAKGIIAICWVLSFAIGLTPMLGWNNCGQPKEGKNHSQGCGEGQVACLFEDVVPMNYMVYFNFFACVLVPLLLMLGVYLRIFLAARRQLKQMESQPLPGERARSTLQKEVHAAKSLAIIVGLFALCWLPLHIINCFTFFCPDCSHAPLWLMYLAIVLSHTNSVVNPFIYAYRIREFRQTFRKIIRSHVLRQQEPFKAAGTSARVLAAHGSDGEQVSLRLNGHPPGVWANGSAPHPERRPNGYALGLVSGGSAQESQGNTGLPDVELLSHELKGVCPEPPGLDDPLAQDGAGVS

Turning to `O=C(Nc1ccccc1)Nc1nccn2cc(-c3ccccc3)nc12`, the inhibition in assay [1] stood at 6%; in assay [2], 1%; in assay [3], 1%; in assay [4], 1%.

For `O=C(Nc1nccn2cc(-c3ccco3)nc12)c1ccccc1`, the inhibition in assay [1] was 22%; in assay [2] it was 1%; in assay [3] it was 1%; in assay [4], 7%.

Take `Nc1nccn2cc(-c3ccccc3)nc12`: the inhibition worked out at 12% in assay [1], 13% in assay [2], 30% in assay [3] and 30% in assay [4].

Turning to `COc1ccc(-c2cn3ccnc(N)c3n2)cc1`, the inhibition in assay [1], in assay [2], in assay [3] and in assay [4] was 1% each time.

Regarding `COc1cccc(-c2cn3cc(-c4ccccc4)nc3c(N)n2)c1`, the inhibition in assay [1] is 21%; in assay [2] it was 24%; in assay [3] it was 30%; in assay [4], 37%.

As for `Nc1nc(Br)cn2cc(-c3ccccc3)nc12`, the inhibition in assay [1] came to 14%; in assay [2], 18%; in assay [3], 40%. Moreover, the affinity in assay [5], expressed as Ki, was 420 nM.

Turning to `Nc1nc(-c2ccc(Cl)cc2)cn2cc(-c3ccccc3)nc12`, the inhibition in assay [1] worked out at 1%; in assay [2], 1%; in assay [3], 2%; in assay [4], 3%.

On to `Cc1ccc(C(=O)Nc2nccn3cc(-c4ccccc4)nc23)cc1`, for which the inhibition in assay [1] turned out to be 45%; in assay [2], 21%; in assay [3], 10%; in assay [4], 26%.

Consider `Cc1ccc(C(=O)Nc2nc(-c3ccccc3)cn3cc(-c4ccccc4)nc23)cc1`, for which the inhibition in assay [2] was found to be 1%; in assay [3], 3%; in assay [4] it was 1%. In assay [6], the Ki turned out to be 223 nM.

For `COc1ccc(-c2cn3cc(-c4ccccc4)nc(N)c3n2)cc1`, the inhibition turned out to be 27% in assay [1], 1% in assay [2] and 1% in assay [3]. This compound had a Ki in assay [5] of 524 nM.

Turning to `Nc1nc(-c2ccco2)cn2cc(-c3ccccc3)nc12`, the inhibition was 20% in assay [1], 38% in assay [2], 13% in assay [3] and 28% in assay [4].

On to `Nc1nc(-c2ccc(OCc3ccccc3)cc2)cn2cc(-c3ccccc3)nc12`, for which the inhibition in assay [1] is 1%; in assay [2], 1%; in assay [3], 4%; in assay [4] it was 10%.

In the case of `O=C(Nc1nc(-c2ccccc2)cn2cc(-c3ccccc3)nc12)c1ccco1`, the inhibition in assay [2] was 1%; in assay [3] it was 2%; in assay [4] it was 10%. Moreover, the affinity in assay [6] corresponds to a Ki of 67 nM.

For `COc1ccc(-c2cn3cc(Br)nc(N)c3n2)cc1`, the inhibition was 24% in assay [1], 11% in assay [2], 27% in assay [3] and 29% in assay [4].

Take `COc1ccc(-c2cn3cc(-c4ccccc4)nc3c(N)n2)cc1`: the inhibition in assay [1] came out at 23%; in assay [2], 23%; in assay [3] it was 16%; in assay [4], 20%.

As for `COc1ccc(-c2cn3ccnc(NC(=O)c4ccccc4)c3n2)cc1`, the inhibition in assay [2], in assay [3] and in assay [4] was 1% each time. In addition, in assay [6], the affinity corresponds to a Ki of 121 nM.

In the case of `O=C(Nc1nccn2cc(-c3ccccc3)nc12)C(c1ccccc1)c1ccccc1`, the inhibition in assay [2] is 1%; in assay [3], 25%; in assay [4], 32%. Affinity in assay [6] was put at a Ki of 245 nM.

With `Nc1nc(-c2cccc(NC(=O)Cc3ccccc3)c2)cn2cc(-c3ccccc3)nc12`, the inhibition in assay [1] is 8%; in assay [2], 33%; in assay [3] it was 7%; in assay [4] it was 37%.

On to `COc1ccc(C(=O)Nc2nccn3cc(-c4ccccc4)nc23)cc1`, for which the inhibition was 3% in assay [2], 1% in assay [3] and 1% in assay [4]. In assay [6], this compound registered an inhibition constant (Ki) of 162 nM.

Turning to `O=C(Nc1nc(-c2ccccc2)cn2cc(-c3ccccc3)nc12)c1ccc(Cl)cc1`, the inhibition in assay [2], in assay [3] and in assay [4] was 1% in each case. Besides, the affinity in assay [6], expressed as Ki, was 156 nM.

With `O=C(Nc1nc(-c2ccccc2)cn2cc(-c3ccccc3)nc12)c1cccs1`, the figures for the inhibition in assay [2], in assay [3] and in assay [4] were 1%, 4% and 5%, respectively. Moreover, the inhibition constant (Ki) in assay [6] turned out to be 185 nM.

As for `O=C(Cc1ccccc1)Nc1nccn2cc(-c3ccccc3)nc12`, the inhibition in assay [2] stood at 37%; in assay [3], 15%; in assay [4], 46%. This compound came in with an inhibition constant (Ki) in assay [6] of 524 nM.

For the compound `O=C(c1ccc(F)cc1)N(C(=O)c1ccc(F)cc1)c1nc(-c2ccccc2)cn2cc(-c3ccccc3)nc12`, the inhibition in assay [1] worked out at 31%; in assay [2], 1%; in assay [3], 3%; in assay [4], 1%.

With `Nc1nc(-c2cccc(C(=O)O)c2)cn2cc(-c3ccccc3)nc12`, the inhibition stood at 1% in assay [1], 9% in assay [2], 3% in assay [3] and 7% in assay [4].

With `O=C(Nc1nccn2cc(-c3ccccc3)nc12)c1cccnc1`, the inhibition in assay [1] amounted to 42%; in assay [2], 13%; in assay [3] it was 22%; in assay [4], 24%.

Consider `Nc1nccn2cc(-c3ccco3)nc12`, for which the inhibition in assay [1] is 5%; in assay [2], 12%; in assay [3] it was 1%; in assay [4], 21%.

Turning to `COc1ccc(-c2cn3cc(-c4ccccc4)nc(NC(=O)c4ccccc4)c3n2)cc1`, the values for the inhibition in assay [2], in assay [3] and in assay [4] were 1%, 1% and 3%, respectively. The Ki in assay [6] amounted to 312 nM.

As for `O=C(Nc1nc(-c2ccccc2)cn2cc(-c3ccccc3)nc12)c1ccc(F)cc1`, the inhibition in assay [2] was found to be 1%; in assay [3] it was 2%; in assay [4] it was 1%. Moreover, affinity in assay [6] was put at a Ki of 38 nM.

Consider `O=C(Nc1nccn2cc(-c3ccccc3)nc12)c1ccco1`, for which the inhibition was 40% in assay [1], 34% in assay [2], 19% in assay [3] and 25% in assay [4].
